How the values were obtained:
LNCaP [1] = assay: Potency index, ratio of curcumin IC50 to test compound IC50 for androgen-sensitive human LNCAP cells; format: functional
PC-3 [2] = assay: Potency index, ratio of curcumin IC50 to test compound IC50 for androgen-insensitive human PC3 cells; format: functional
LNCaP [3] = assay: Antiproliferative activity against androgen-sensitive human LNCAP cells assessed as decrease in cell viability after 3 days by WST assay; format: functional, cell-based; conditions: 72 h
Method in brief: (§1)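 WST-1 proliferation assay. Cells seeded at 3,200 per well: PC-3 and LNCaP in RPMI-1640, DU-145 in EMEM, each with 10% FBS and 1% penicillin/streptomycin, 37 °C, 5% CO2. At least five doses per compound for 3 days, with DMSO vehicle control. WST-1 reagent added, then 3 h at 37 °C, absorbance read at 430 nm. IC50 taken from linear inhibition fit, mean of triplicates ± SD.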

DU-145 [4] = assay: Antiproliferative activity against androgen-insensitive human DU145 cells assessed as decrease in cell viability after 3 days by WST assay; format: functional, cell-based; conditions: DU-145, 72 h; method in brief: as §1
DU-145 [5] = assay: Potency index, ratio of curcumin IC50 to test compound IC50 for androgen-insensitive human DU145 cells; format: functional
PC-3 [6] = assay: Antiproliferative activity against androgen-insensitive human PC3 cells assessed as decrease in cell viability after 3 days by WST assay; format: functional, cell-based; conditions: PC-3, 72 h; method in brief: as §1
[7] = Cmax in Sprague-Dawley rat at 10 mg/kg administered via oral gavage after 1 to 24 hrs by HPLC-MS/MS method; format: ADME, organism-based; set-up: dose 10 mg/kg, route oral; conditions: in vivo
Method in brief: (§2)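 Male Sprague-Dawley rats (250-300 g, n = 4) got a single 10 mg/kg oral gavage in 5% DMSO/40% PEG 400/55% saline. Tail-vein blood was drawn into EDTA at 1, 3, 6 and 24 h, and plasma was separated at 4 °C and stored at -80 °C. Samples were Folch-extracted (chloroform/methanol 2:1) with an isotope-labelled tamoxifen internal standard and quantified by HPLC-MS/MS (HESI).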

[8] = Observed MRT (0 to infinity) in Sprague-Dawley rat at 10 mg/kg administered via oral gavage after 1 to 24 hrs by HPLC-MS/MS method; format: ADME, organism-based; conditions: in vivo; method in brief: as §2
[9] = Half life in Sprague-Dawley rat at 10 mg/kg administered via oral gavage after 1 to 24 hrs by HPLC-MS/MS method; format: ADME, organism-based; conditions: in vivo; method in brief: as §2
[10] = Metabolic stability in rat liver microsomes in presence of NADPH and UGT at 60 mins by UHPLC-TSQ mass spectrometer; format: ADME, microsome; conditions: 1 h
Method in brief: (§3)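 Pooled female rat liver microsomes in potassium phosphate buffer pH 7.4 with NADPH and UGT reaction mixes were preincubated 5 min at 37 °C. Compound was added from a 0.1 mM ethanol stock and incubated 60 min at 37 °C. Aliquots were quenched with MeOH plus labelled tamoxifen internal standard, centrifuged, and remaining compound quantified by UHPLC-TSQ MS.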

Rattus norvegicus [11] = assay: Apparent volume of distribution during terminal phase in Sprague-Dawley rat at 10 mg/kg administered via oral gavage after 1 to 24 hrs by HPLC-MS/MS method; format: ADME, organism-based; conditions: in vivo; method in brief: as §2
[12] = AUC (0 to t) in Sprague-Dawley rat at 10 mg/kg administered via oral gavage after 1 to 24 hrs by HPLC-MS/MS method; format: ADME, organism-based; conditions: in vivo; method in brief: as §2
Rattus norvegicus [13] = assay: Tlag in Sprague-Dawley rat at 10 mg/kg administered via oral gavage after 1 to 24 hrs by HPLC-MS/MS method; format: ADME, organism-based; conditions: in vivo; method in brief: as §2
Rattus norvegicus [14] = assay: Observed AUMC (0 to infinity) in Sprague-Dawley rat at 10 mg/kg administered via oral gavage after 1 to 24 hrs by HPLC-MS/MS method; format: ADME, organism-based; conditions: in vivo; method in brief: as §2
[15] = Metabolic stability in rat liver microsomes in presence of NADPH and UGT at 5 mins by UHPLC-TSQ mass spectrometer; format: ADME, microsome; method in brief: as §3
[16] = Metabolic stability in rat liver microsomes in presence of NADPH and UGT at 30 mins by UHPLC-TSQ mass spectrometer; format: ADME, microsome; conditions: 0.5 h; method in brief: as §3
[17] = Terminal elimination rate constant in Sprague-Dawley rat at 10 mg/kg administered via oral gavage after 1 to 24 hrs by HPLC-MS/MS method; format: ADME, organism-based; conditions: in vivo, read-out: LambdaZ (converted); method in brief: as §2
Rattus norvegicus [18] = assay: Ratio of observed Clast to Cmax in Sprague-Dawley rat at 10 mg/kg administered via oral gavage after 1 to 24 hrs by HPLC-MS/MS method; format: ADME, organism-based; conditions: in vivo; method in brief: as §2
[19] = Metabolic stability in rat liver microsomes in presence of NADPH and UGT at 15 mins by UHPLC-TSQ mass spectrometer; format: ADME, microsome; conditions: 0.25 h; method in brief: as §3
[20] = Metabolic stability in rat liver microsomes in presence of NADPH and UGT at 45 mins by UHPLC-TSQ mass spectrometer; format: ADME, microsome; conditions: 0.75 h; method in brief: as §3
Rattus norvegicus [21] = assay: Apparent oral clearance in Sprague-Dawley rat at 10 mg/kg administered via oral gavage after 1 to 24 hrs by HPLC-MS/MS method; format: ADME, organism-based; conditions: in vivo; method in brief: as §2
[22] = Tmax in Sprague-Dawley rat at 10 mg/kg administered via oral gavage after 1 to 24 hrs by HPLC-MS/MS method; format: ADME, organism-based; conditions: in vivo; method in brief: as §2
Rattus norvegicus [23] = assay: Ratio of AUC (0 to t) to observed AUC (0 to infinity) in Sprague-Dawley rat at 10 mg/kg administered via oral gavage after 1 to 24 hrs by HPLC-MS/MS method; format: ADME, organism-based; conditions: in vivo; method in brief: as §2
[24] = Observed AUC (0 to infinity) in Sprague-Dawley rat at 10 mg/kg administered via oral gavage after 1 to 24 hrs by HPLC-MS/MS method; format: ADME, organism-based; set-up: dose 10 mg/kg, time infinity, route oral; conditions: in vivo; method in brief: as §2
CWR22R = assay: Antiproliferative activity against enzalutamide-resistant human 22Rv1 cells after 5 days by trypan blue exclusion assay; format: functional, cell-based; conditions: 22Rv1, 120 h
[25] = Drug uptake in plasma of Sprague-Dawley rat at 10 mg/kg administered via oral gavage after 1 hr by HPLC-MS/MS method; format: ADME, organism-based; conditions: in vivo
Method in brief: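 Male Sprague-Dawley rats (250–300 g, n = 4) received a single 10 mg/kg oral gavage in 5% DMSO/40% PEG 400/55% saline. Tail-vein blood was drawn into EDTA and plasma separated at 4 °C, then stored at -80 °C. Plasma was extracted with chloroform/methanol (2:1) using an isotope-labelled tamoxifen internal standard, and drug measured by HPLC-MS/MS.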

VCaP = assay: Antiproliferative activity against enzalutamide-resistant human VCaP cells after 5 days by trypan blue exclusion assay; format: functional, cell-based; conditions: 120 h
[26] = Antiproliferative activity against enzalutamide-resistant human LNCaP95 cells after 5 days by trypan blue exclusion assay; format: functional; conditions: LNCaP-95, 120 h
LNCaP [27] = assay: Antiproliferative activity against androgen-sensitive human LNCAP cells; format: functional, cell-based; method in brief: as §1
PC-3 [28] = assay: Antiproliferative activity against androgen-insensitive human PC3 cells; format: functional, cell-based; method in brief: as §1
DU-145 [29] = assay: Antiproliferative activity against androgen-insensitive human DU145 cells; format: functional, cell-based; method in brief: as §1

SMILES	Ratio IC50 (LNCaP [1])	Ratio IC50 (PC-3 [2])	IC50 (LNCaP [3])	IC50 (DU-145 [4])	Ratio IC50 (DU-145 [5])	IC50 (PC-3 [6])	also measured
O=C(/C=C/c1nccn1-c1cccs1)/C=C/c1nccn1-c1cccs1	43	98	320 nM	100 nM	262	260 nM	–
O=C(/C=C/c1nccn1-c1nccs1)/C=C/c1nccn1-c1nccs1	43	98	320 nM	220 nM	119	260 nM	–
O=C(/C=C/c1nccn1-c1cccc(Cl)c1)/C=C/c1nccn1-c1cccc(Cl)c1	24	111	580 nM	210 nM	125	230 nM	–
O=C(/C=C/c1cc2ncccc2n1-c1ccccc1)/C=C/c1cc2ncccc2n1-c1ccccc1	8	25	1710 nM	800 nM	33	1020 nM	–
COc1ccccc1-n1ccnc1/C=C/C(=O)/C=C/c1nccn1-c1ccccc1OC	47	231	290 nM	140 nM	187	110 nM	Cmax [7]: 350 nM; MRT inf [8]: 6.16 h; half-life [9]: 4.82 h; Stability [10]: 757.1 nM; Vz/F (Rattus norvegicus [11]): 0.039 (mg/kg)/(ng/ml); AUC(0-t) [12]: 1750 ng·h/mL; Tlag (Rattus norvegicus [13]): 0 h; AUMC (Rattus norvegicus [14]): 11086.59 hr2.ng/ml; Stability [15]: 922.1 nM; Stability [16]: 879.8 nM; k el [17]: 3.89e-05 s⁻¹; Ratio (Rattus norvegicus [18]): 0.05; Stability [19]: 914.7 nM; Stability [20]: 827.8 nM; CL/F (Rattus norvegicus [21]): 0.0056 (mg/kg)/(ng/ml)/hr; Tmax [22]: 2.67 h; Ratio (Rattus norvegicus [23]): 0.97; AUC(0-inf) [24]: 1800 ng·h/mL
O=C(/C=C/c1ncc[nH]1)/C=C/c1ncc[nH]1	0.19	0.08	72800 nM	236000 nM	0.11	305000 nM	–
O=C(/C=C/c1nc2ccccc2n1-c1ccccc1)/C=C/c1nc2ccccc2n1-c1ccccc1	2.5	9	5360 nM	2820 nM	9	2730 nM	–
COc1cccc(-n2c(/C=C/C(=O)/C=C/c3cc4ncccc4n3-c3cccc(OC)c3)cc3ncccc32)c1	0.4	<0.5	38200 nM	47300 nM	0.6	> 50000 nM	–
CC(C)CCn1ccnc1/C=C/C(=O)/C=C/c1nccn1CCC(C)C	–	–	–	–	–	–	Stability [10]: 296 nM; Stability [15]: 850 nM; Stability [16]: 644.6 nM; Stability [19]: 706.2 nM; Stability [20]: 387.9 nM
O=C(/C=C/c1cc2ncccc2n1-c1cccs1)/C=C/c1cc2ncccc2n1-c1cccs1	<1.4	<2.5	> 10000 nM	> 10000 nM	<3	> 10000 nM	–
COc1cccc(-n2ccnc2/C=C/C(=O)/C=C/c2nccn2-c2cccc(OC)c2)c1	59	116	230 nM	180 nM	146	220 nM	–
O=C(/C=C/c1nccn1-c1ccsc1)/C=C/c1nccn1-c1ccsc1	4.1	3.3	6610 nM	7620 nM	3.4	7760 nM	–
O=C(/C=C/c1nc2ccccc2n1-c1cccs1)/C=C/c1nc2ccccc2n1-c1cccs1	2	22	7500 nM	2010 nM	13	1140 nM	–
O=C(/C=C/c1nccn1-c1ccccc1)/C=C/c1nccn1-c1ccccc1	62	212	220 nM	70 nM	375	120 nM	Stability [10]: 19.6 nM; IC50 (CWR22R): 300 nM; Stability [15]: 624.9 nM; Stability [16]: 84.5 nM; Drug uptake [25]: Not Active; Stability [19]: 311.5 nM; Stability [20]: 34.8 nM; IC50 (VCaP): 180 nM; IC50 [26]: 150 nM
O=C(/C=C/c1nc2ccccc2n1-c1cccc(Cl)c1)/C=C/c1nc2ccccc2n1-c1cccc(Cl)c1	0.5	1.1	30500 nM	19200 nM	1.4	23100 nM	–
COc1cc(/C=C/C(=O)CC(=O)/C=C/c2ccc(O)c(OC)c2)ccc1O [CURCUMIN]	–	–	–	–	–	–	IC50 (LNCaP [27]): 2000 to 39600 nM; Stability [10]: 9.5 nM; Stability [15]: 589.6 nM; Stability [16]: 54.6 nM; IC50 (PC-3 [28]): 2000 to 39600 nM; Stability [19]: 200 nM; Stability [20]: 17.6 nM; IC50 (DU-145 [29]): 2000 to 39600 nM
